{"data": "Experimental data pooled from the literature", "target": "Tyrosine-protein kinase Mer (MERTK, Homo sapiens, UniProt Q12866)", "One construct used (Q12866 21-999)": "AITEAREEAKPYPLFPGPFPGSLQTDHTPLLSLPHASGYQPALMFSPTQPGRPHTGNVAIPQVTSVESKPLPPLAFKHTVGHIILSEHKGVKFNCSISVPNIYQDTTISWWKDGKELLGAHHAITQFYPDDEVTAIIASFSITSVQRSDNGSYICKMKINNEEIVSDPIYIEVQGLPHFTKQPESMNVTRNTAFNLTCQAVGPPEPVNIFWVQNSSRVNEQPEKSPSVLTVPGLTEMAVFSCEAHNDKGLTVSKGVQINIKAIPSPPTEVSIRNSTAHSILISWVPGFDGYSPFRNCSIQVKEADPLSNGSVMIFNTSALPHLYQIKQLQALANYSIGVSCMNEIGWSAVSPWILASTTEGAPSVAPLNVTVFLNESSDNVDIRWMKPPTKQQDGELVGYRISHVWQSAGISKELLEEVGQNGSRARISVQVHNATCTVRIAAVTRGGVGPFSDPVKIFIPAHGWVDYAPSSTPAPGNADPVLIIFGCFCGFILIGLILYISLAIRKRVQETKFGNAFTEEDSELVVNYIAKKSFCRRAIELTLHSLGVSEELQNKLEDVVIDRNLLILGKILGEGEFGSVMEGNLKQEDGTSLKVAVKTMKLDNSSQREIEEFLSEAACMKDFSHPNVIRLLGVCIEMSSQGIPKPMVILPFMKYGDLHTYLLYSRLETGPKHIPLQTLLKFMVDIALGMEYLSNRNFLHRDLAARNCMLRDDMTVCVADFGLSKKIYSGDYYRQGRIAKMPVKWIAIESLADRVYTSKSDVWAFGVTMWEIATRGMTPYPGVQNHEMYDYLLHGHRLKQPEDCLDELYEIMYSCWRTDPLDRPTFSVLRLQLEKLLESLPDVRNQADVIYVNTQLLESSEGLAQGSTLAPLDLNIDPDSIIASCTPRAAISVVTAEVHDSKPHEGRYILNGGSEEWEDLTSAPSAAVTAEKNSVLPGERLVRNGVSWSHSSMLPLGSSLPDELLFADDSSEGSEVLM", "note": "Lines come from different studies, so protocols differ."}
{"Compound": "CC(C)(C)c1nc(-c2cccc(NS(=O)(=O)c3c(F)cccc3F)c2F)c(-c2ccnc(N)n2)s1", "observed": "enzyme activity", "action": "inhibitor", "technique": "radiometric", "concentration": "1 µM", "quantity": "remaining activity", "result": "115%"}
{"Compound": "Cn1c2c(c3ccc(Cl)c(Cl)c31)C(C#N)C1(CCOCC1)NC2=O (stereo not drawn)", "observed": "thermal stability", "technique": "DSF", "concentration": "10 µM", "quantity": "ΔTm", "result": "-0.5 °C"}
{"Compound": "N#CCCc1ccc2c(c1)-c1[nH]c3ccc([N+](=O)[O-])cc3c1CC(=O)N2", "observed": "cell-free assay", "concentration": "0.5 µM", "quantity": "remaining signal", "result": "77.5%"}
{"Compound": "Cn1c2c(c3ccc(Cl)c(Cl)c31)C(C#N)C1(CCNCC1)NC2=O (racemic)", "observed": "thermal stability", "technique": "DSF", "concentration": "10 µM", "quantity": "ΔTm", "result": "0.5 °C"}
{"Compound": "COc1ccc2c(O[C@@H]3C[C@H]4C(=O)N[C@]5(C(=O)O)CC5/C=C\\CCCCC[C@H](NC(=O)OC5CCCC5)C(=O)N4C3)cc(-c3csc(NC(=O)C(C)C)n3)nc2c1C (stereo partly drawn)", "observed": "cell-free assay", "technique": "competition with immobilised ligand", "concentration": "1 µM", "quantity": "remaining binding", "result": "70%"}
{"Compound": "Cc1sc(C(=O)NC2COC2)cc1-n1cc(NC(=O)Nc2c(F)cccc2Cl)cn1", "observed": "enzyme activity", "action": "inhibitor", "concentration": "10 µM", "quantity": "remaining activity", "result": "103%"}
{"Compound": "COc1cc2ncnc(Nc3ccc(Oc4ccccc4)c(C)c3C)c2cc1OC", "observed": "enzyme activity", "action": "inhibitor", "concentration": "1 µM", "quantity": "inhibition", "result": "28%"}
{"Compound": "Cc1ccc(Nc2nccc(N(C)c3ccc4c(C)n(C)nc4c3)n2)cc1S(N)(=O)=O", "observed": "enzyme activity", "action": "inhibitor", "concentration": "0.3 µM", "quantity": "inhibition", "result": "32%"}
{"Compound": "Cn1c2c(c3ccc(Cl)c(Cl)c31)C(C#N)C1(CCCC1)NC2=O (stereo not drawn)", "observed": "thermal stability", "technique": "DSF", "concentration": "10 µM", "quantity": "ΔTm", "result": "-0.5 °C"}
{"Compound": "Nc1ncnc2occ(-c3ccc(NC(=O)Nc4cc(C(F)(F)F)ccc4F)cc3)c12", "observed": "cell-free assay", "concentration": "20 µM", "quantity": "remaining signal", "result": "0.25%"}
{"Compound": "CNC(=O)c1cc(Oc2ccc(NC(=O)Nc3ccc(Cl)c(C(F)(F)F)c3)cc2)ccn1", "observed": "enzyme activity", "action": "inhibitor", "concentration": "10 µM", "quantity": "inhibition", "result": "82%"}
{"Compound": "O=C(NS(=O)(=O)c1ccc(NCC2CCOCC2)c([N+](=O)[O-])c1)c1ccc(N2CCN(Cc3ccc(C(F)(F)F)cc3-c3ccc(Cl)cc3)CC2)cc1Oc1cnc2[nH]ccc2c1", "observed": "cell-free assay", "technique": "competition with immobilised ligand", "concentration": "1 µM", "quantity": "remaining binding", "result": "100%"}
{"Compound": "O=C1Nc2ccc(Cl)cc2C1=Cc1cc(Cl)c(O)c(Cl)c1", "observed": "cell-free assay", "concentration": "0.5 µM", "quantity": "remaining signal", "result": "88.4%"}
{"Compound": "CCCCN(CCCC)C(=O)CN1C[C@H](c2cc(OC)c3c(c2)OCO3)[C@@H](C(=O)O)[C@@H]1CC(C)(C)CCC", "observed": "cell-free assay", "technique": "competition with immobilised ligand", "concentration": "1 µM", "quantity": "remaining binding", "result": "100%"}
{"Compound": "CC(C)(O)[C@H]1CC[C@H](Nc2ccc3ncc(-c4cccc(C(F)(F)F)c4)n3n2)CC1", "observed": "enzyme activity", "action": "inhibitor", "concentration": "1 µM", "quantity": "remaining activity", "result": "64.1%"}
{"Compound": "CO[C@H]1CC[C@H](CNc2ccc(S(=O)(=O)NC(=O)c3ccc(N4CCN(CC5=C(c6ccc(Cl)cc6)CC(C)(C)CC5)CC4)cc3Oc3cnc4[nH]ccc4c3)cc2[N+](=O)[O-])CC1", "observed": "cell-free assay", "technique": "competition with immobilised ligand", "concentration": "1 µM", "quantity": "remaining binding", "result": "85%"}
{"Compound": "Cc1ccc(C(=O)Nc2ccc(CN3CCN(C)CC3)c(C(F)(F)F)c2)cc1C#Cc1cnc2cccnn12", "observed": "enzyme activity", "concentration": "23.5 nM", "quantity": "remaining activity", "result": "86%"}
{"Compound": "Cc1c[nH]c2nccc(Oc3c(F)cc(Nc4cc(Cl)nc(N)n4)cc3F)c12", "observed": "cell-free assay", "technique": "competition with immobilised ligand", "concentration": "0.1 µM", "quantity": "remaining binding", "result": "100%"}
{"Compound": "COc1cc(Cl)c(C(=O)N[C@@H](CN[C@H]2CC[C@@H](N)CC2)Cc2ccc(C#N)cc2)cc1-c1ccc(CN[C@H](C)c2ccc(C)cc2)o1", "observed": "enzyme activity", "action": "inhibitor", "concentration": "1 µM", "quantity": "remaining activity", "result": "99%"}
{"Compound": "O=C(NC[C@@H]1[C@H]2CN(C(=O)OCc3cc(C(F)(F)F)cc(C(F)(F)F)c3)C[C@@H]12)c1ccc2[nH]nnc2c1", "observed": "cell-free assay", "technique": "competition with immobilised ligand", "concentration": "1 µM", "quantity": "remaining binding", "result": "100%"}
{"Compound": "CCCOc1ccc(OC)c(F)c1C(=O)c1ccc(C(=O)N[C@@H]2CNC[C@H]2NC(=O)c2ccc3[nH]ncc3c2)cc1", "observed": "enzyme activity", "action": "inhibitor", "concentration": "10 µM", "quantity": "remaining activity", "result": "36%"}
